Screens (PubChem BioAssay)
Only a selection was taken, and hits are over-represented in it overall.
GSK3 alpha inh – blockers of GSK3A enzyme activity – biochemical, luminescence, cell-free homogeneous, HTS, primary screen; GSK-3 alpha kinase, ADP-Glo luminescence, 60 min; inhibition, % at 10 µM; hit rate 0.1% among 320,000;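 active = more than half of replicates show inhibition above 20%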;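 note: GST-tagged GSK-3 alpha with peptide substrate and 25 µM ATP; 0% = DMSO neutral wells and 100% = GW8510 positive control wells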
DYRK1A inh – rat Dyrk1A kinase inhibitors, primary screen, biochemical, single point, plate reader; ADP-Glo luminescence, NFATc1 peptide; Dual specificity tyrosine-phosphorylation-regulated kinase 1A (Rattus norvegicus), Q63470; hit rate 0.43% among 310,000; inhibition, % at 12.5 µM; AID 504441, 2011; in the data active = inhibition above about 50%;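 note: plate controls were vehicle with enzyme for no effect and no enzyme for full effect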
CDK5 p35 inh – inhibitors of human CDK5/p35 kinase, primary screen, biochemical, single concentration. Cyclin-dependent kinase 5 (Homo sapiens) + Cyclin-dependent kinase 5 activator 1 (Homo …. Recombinant CDK5/p35, ADP-Glo luminescence, 60 min. inhibition, % at 10 µM. hit rate 0.01% among 330,000. AID 488839, 2010;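 active = highest replicate inhibition of at least 50% and at least 75% of replicates reaching 50%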;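 note: plate controls were DMSO neutral control for no effect and GW8510 at 10 µM for full effect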
Target sequence (Q00535 whole entry, looked up): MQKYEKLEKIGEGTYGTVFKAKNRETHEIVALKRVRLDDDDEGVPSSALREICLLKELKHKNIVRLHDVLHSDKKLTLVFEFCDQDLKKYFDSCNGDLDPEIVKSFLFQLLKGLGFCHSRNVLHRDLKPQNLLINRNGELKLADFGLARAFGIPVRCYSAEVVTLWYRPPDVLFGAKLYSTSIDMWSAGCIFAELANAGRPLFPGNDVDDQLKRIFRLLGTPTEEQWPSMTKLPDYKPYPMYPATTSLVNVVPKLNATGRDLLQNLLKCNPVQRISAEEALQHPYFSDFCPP
Target sequence (Q15078 whole entry, looked up): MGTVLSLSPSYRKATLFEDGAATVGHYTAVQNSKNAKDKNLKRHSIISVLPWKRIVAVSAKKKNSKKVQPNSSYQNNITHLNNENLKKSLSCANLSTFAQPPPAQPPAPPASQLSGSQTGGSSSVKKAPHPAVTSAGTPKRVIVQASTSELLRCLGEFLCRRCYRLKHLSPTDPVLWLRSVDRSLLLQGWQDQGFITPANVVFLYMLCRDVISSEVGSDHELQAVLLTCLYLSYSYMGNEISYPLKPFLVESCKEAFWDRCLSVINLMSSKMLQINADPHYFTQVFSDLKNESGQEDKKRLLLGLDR
GSK3beta inhib – human GSK3beta kinase inhibitors, primary screen, biochemical, cell-free homogeneous, HTS; activity score (negative = inhibition), % at 10 µM; GST-GSK3beta kinase, ADP-Glo luminescence, 60 min; active compounds read low; AID 2097, 2009; hit rate 0.038% among 300,000;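 active = more than half of replicate wells score below -50%, meaning over 50% inhibition versus plate controls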;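 note: 0% = median DMSO wells and -100% = median GW8510 positive control wells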
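Assay system: GST-tagged human GSK3beta kinase, cell-free; Input: 1.6 ng GSK3beta; Medium: Tris/MgCl2 kinase buffer; Timing: 60 min enzyme reaction, room temperature; Signal: ADP-Glo luminescence quantifying ADP generated by kinase; Evaluation: score relative to plate controls; Benchmarks: DMSO neutral wells and GW8510 at 20 µM as positive.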
STK33 inh – inhibitors of purified STK33 kinase, primary screen, biochemical, ADP-Glo luminescence, homogeneous, cell-free. Serine/threonine-protein kinase 33 (Homo sapiens), Q9BYT3. MBP phosphorylation. inhibition, % at 10 µM. hit rate 0.073% among 320,000;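 active = inhibition at or above 25%, using the most active replicate where run in duplicate; inactive = inhibition below 25%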
ADP-Glo artifact – ADP-Glo luciferase interference without Dyrk1A, dose response, artefact control for Dyrk1A inhibitor project, biochemical, luminescence, cherry-pick, set 02; shares compounds with DYRK1A inh; ADP-Glo luciferase artifact assay, no Dyrk1A; AC50, µM (top dose mostly 12 µM), inactives show at the highest dose activity change, negative = inhibition; 1,300 tested, under 10 active; AID 588348, 2011;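 active = fitted half-maximal dose AC50 no more than ten times the top valid tested dose, with luminescence dropping as dose rises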
Starred values were filed as active, the others as inactive; . = no result shown.

SMILES	GSK3 alpha inh	DYRK1A inh	CDK5 p35 inh	GSK3beta inhib	STK33 inh	ADP-Glo artifact
COc1cc2c(ccc3cc(OC)c(OC)c(O)c32)cc1O	38	94*	81*	0	35*	6%
O=c1c(O)c(-c2ccc(O)c(O)c2)oc2cc(O)ccc12	.	88*	49	.	.	9%
Cc1cc(Nc2ccccc2)n(-c2ccc(C(=O)O)cc2)n1	-2	-5	-1	-1	1	.
COC(=O)c1cc(C)nc2c1C(=O)C(=O)C=C2N1CCOCC1	-6	61*	5	-2	1	8%
Cc1ccc(CN2CCN(c3ncccn3)CC2)o1	-3	56*	0	1	-1	7%
CCc1noc(C)c1C(=O)NNC(=O)COc1ccc(C)cc1	-3	4	-10	.	-1	.
NC(=O)c1ccc(N2CCNC(=O)C2)c([N+](=O)[O-])c1	-1	-2	-2	4	-1	.
Cc1noc(NS(=O)(=O)c2ccc(NC(=O)c3oc4ccc(Cl)cc4c3C)cc2)c1C	-2	64*	-2	3	1	10%
CCOc1ccccc1C(=O)Nc1ccccc1C(N)=O	0	56*	1	3	-2	9%
COc1cccc(Nc2nc(-c3ccc(O)cc3)cs2)c1	.	54*	-4	-8	3	10%
O=C1OCC/C1=C\c1ccc(O)cc1	17	92*	3	-7	9	7%
N#Cc1c(N2CCCC2)nc(N)c2c(N)nc(N3CCCC3)cc12	-6	67*	0	-1	5	9%
CC(=O)Nc1nc(-c2ccc3c(c2)OCO3)cs1	-1	57*	1	1	1	10%
COc1ccc2c(c1)CCc1cnc(N)nc1-2	11	.	7	-2	13	.
O=C(CN1CCOCC1)Nc1nc2ccc(F)cc2s1	-1	51*	-1	-1	0	11%
CCCCn1c(N)c(N(CC(C)C)C(=O)c2ccc(-c3ccc(C(C)=O)cc3)o2)c(=O)[nH]c1=O	1	.	-1	3	.	.
CC1=C(C(=O)OCc2ccc3c(c2)OCO3)C(c2ccccc2)NC(=O)N1 (centres undefined)	63*	77*	4	0	-1	8%
CSC1=NSC2=NC(=O)/C(=C\c3cccs3)C(=N)N12	2	-1	1	2	1	.
CN(C)/C=N/c1nc(-c2ccc3c(c2)OCO3)cs1	.	77*	0	0	2	6%
CC1(C)Cc2nc3sc4c(SCC(=O)O)ncnc4c3cc2CO1	76*	93*	-1	-23	1	4%
O=C1c2ccccc2C(=O)c2c1ccc(O)c2O	.	60*	3	.	.	7%
COc1cc2ccc(=O)oc2c(O)c1OCC=C(C)C	-2	-5	0	3	-2	.
CC(=O)c1cccc(NC(=O)Nc2cccs2)c1	2	53*	2	-3	0	10%
Nc1c(SCCC(=O)O)ccc2c1C(=O)c1ccccc1C2=O	10	38	4	0	14	.
Cc1ccc(/C=c2\sc3n(c2=O)CN(c2ccc(Br)cc2)CN=3)o1	1	62*	0	-7	0	9%
SMILES	GSK3 alpha inh	DYRK1A inh	CDK5 p35 inh	GSK3beta inhib	STK33 inh	ADP-Glo artifact
Cc1cccc(-c2ccc3c(c2)C2CC3CCN2)c1 (centres undefined)	.	.	1	.	.	.
COc1cccc(Nc2nc(-c3cccc(N4C(=O)c5ccccc5C4=O)c3)cs2)c1	-2	2	0	-1	-1	.
Cn1nnnc1Sc1ncnc2scc(-c3ccc[nH]3)c12	4	52*	-1	.	-2	8%
CC(=O)Nc1nc2ccc(Br)cc2s1	1	71*	5	-3	10	6%
O=C1OCCC1=Cc1ccccc1	.	-1	4	.	.	.
C/C(CC(=O)Nc1ccc(Cl)c(Cl)c1)=N\NC(=O)C(=O)N1CCCCC1	-4	5	2	-1	-1	.
COc1ccc(-n2nc(C)cc2Nc2ccccc2C(=O)O)cc1	-2	66*	-1	0	0	8%
CSC1=NSC2=NC(=O)/C(=C/c3coc4ccc(O)cc4c3=O)C(=N)N12	16	87*	-1	-8	8	12%
Nc1nonc1-n1nnc(C(=O)N/N=C/c2ccccc2F)c1CN1CCOCC1	9	2	-1	-34	0	.
O=C(O)CC(Cc1ccccc1)(C(=O)O)c1ccccc1 (centres undefined)	-5	.	1	7	-1	.
CCCc1cc(=O)[nH]c(SCC(=O)NCC2COc3ccccc3O2)n1 (centres undefined)	.	.	-1	.	.	.
CC(C)(C)C(=O)NC1(C(F)(F)F)NC(=O)N(c2ccccc2F)C1=O (centres undefined)	2	1	1	1	-1	.
COCCNC(=O)c1cc2cc3ccc(OC)cc3nc2o1	0	58*	0	1	1	10%
OCC[C@@H]1C[C@H](O)[C@@H](O)[C@@]2(CCc3ccccc3CO2)O1	9	52*	2	-4	5	7%
CCOC(=O)C(Cc1ccc(O)cc1)NC(=O)CCc1c[nH]c2ccccc12 (centres undefined)	-2	51*	1	0	-1	12%
Cc1ccc(-c2cn(S(=O)(=O)c3cccc4nsnc34)nc2N)cc1	-1	-4	1	-1	0	.
CC(=O)c1ccc(S(=O)(=O)N2CCN(C(=O)CN3C(=O)NC4(CCCC4)C3=O)CC2)cc1	0	3	-1	0	-1	.
Clc1ccccc1OCc1nn2c(-c3ccncc3)nnc2s1	-1	7	-17	0	4	.
COc1ccc(S(=O)(=O)N2CCOC2CNC(=O)C(=O)NCc2ccc(F)cc2)cc1OC (centres undefined)	-1	-4	-2	1	-1	.
CCN(CC)CCn1c2ccccc2c(=O)c2c(O)ccc(O)c21	.	85*	3	.	.	7%
Cc1ccc2oc(=O)c3cnn(CC(=O)NC4CCCCC4C)c3c2c1 (centres undefined)	-1	61*	1	-4	0	8%
COc1cc(C2C(=O)c3ccccc3C2=O)ccc1O	2	69*	3	0	20	9%
Cn1ncc(Cl)c1C(=O)Nc1cccc(Cl)c1	-2	25	1	0	-1	.
N=c1oc2cc(O)ccc2cc1C(=O)Nc1ccc(F)cc1	0	53*	2	2	2	9%
Brc1ccccc1C1=Nn2c(nnc2-c2ccccc2)SC1	4	73*	1	1	0	8%
C[C@H](CO)N1C[C@H](C)[C@@H](CN(C)Cc2ccncc2)Oc2c(NS(=O)(=O)c3cn(C)cn3)cccc2C1=O	3	1	1	.	0	.
Cc1cc(C)c(CN2CCN(C(=O)Cn3ccc(N)nc3=O)CC2)c(C)c1	-1	50*	0	.	0	8%
Cc1cccc(N2CC(C(=O)Nc3ccccc3N3CCOCC3)CC2=O)c1C (centres undefined)	0	1	-1	.	0	.
c1ccc2c(c1)Cc1ccccc1O2	-2	-4	-2	.	-2	.
